Data taken from ChEMBL document CHEMBL4373718, “Germacrane Sesquiterpenoids as a New Type of Anticardiac Fibrosis Agent Targeting Transforming Growth Factor β Type I Receptor” (J Med Chem, 2019).
Activity calls are given as the source filed them. The calls are words filed in the database; no cut-off is given here.

What was measured:
[1] = molecular target: T1, TGF-beta receptor type-1 (Rattus norvegicus) (UniProt P80204); test: Inhibition of TGFbeta1 receptor in TGFbeta1-stimulated Sprague-Dawley rat cardiac fibroblasts assessed as reduction in fibronectin expression at 50 uM measured after 12 hrs by Western blot analysis
T1 sequence (whole entry): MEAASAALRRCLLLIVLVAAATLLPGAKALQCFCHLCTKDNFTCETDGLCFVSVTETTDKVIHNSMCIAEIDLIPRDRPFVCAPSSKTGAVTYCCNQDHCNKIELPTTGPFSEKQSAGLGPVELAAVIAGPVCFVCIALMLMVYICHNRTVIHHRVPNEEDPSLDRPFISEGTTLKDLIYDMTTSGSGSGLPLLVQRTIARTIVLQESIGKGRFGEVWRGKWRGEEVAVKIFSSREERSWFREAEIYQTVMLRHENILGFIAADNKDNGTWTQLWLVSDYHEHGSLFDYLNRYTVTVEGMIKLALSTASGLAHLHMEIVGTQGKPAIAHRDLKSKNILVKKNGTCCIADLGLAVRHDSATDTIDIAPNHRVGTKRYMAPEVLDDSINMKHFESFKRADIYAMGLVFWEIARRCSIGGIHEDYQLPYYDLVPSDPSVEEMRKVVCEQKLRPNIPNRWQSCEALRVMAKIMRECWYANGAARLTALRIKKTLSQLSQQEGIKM
In short: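 Screen in primary rat cardiac fibroblasts: compounds at 50 µM or 10 µM given with 10 ng/mL TGFβ1 for 12 h. FN measured by Western blot with GAPDH loading control and densitometry. N=3 independent experiments.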

[2] = molecular target: T1, TGF-beta receptor type-1 (Rattus norvegicus); test: Inhibition of TGFbeta1 receptor in TGFbeta1-stimulated Sprague-Dawley rat cardiac fibroblasts assessed as reduction in fibronectin expression at 10 uM measured after 12 hrs by Western blot analysis relative to control
In short: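 Primary rat cardiac fibroblasts (passages 2–4, 3×10^5 per well) treated with compound plus 10 ng/mL TGFβ1 for 12 h; tested at 2.5, 5 and 10 µM. Lysates run on 10% SDS-PAGE (30 µg protein), probed for FN, α-SMA and collagen I/III, and quantified by densitometry against GAPDH. N=3 independent experiments.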

[3] = molecular target: T1, TGF-beta receptor type-1 (Rattus norvegicus); test: Inhibition of TGFbeta1 receptor in TGFbeta1-stimulated Sprague-Dawley rat cardiac fibroblasts assessed as reduction in alpha-SMA expression at 2 mM measured after 12 hrs by Western blot analysis
[4] = molecular target: T1, TGF-beta receptor type-1 (Rattus norvegicus); test: Inhibition of TGFbeta1 receptor in TGFbeta1-stimulated Sprague-Dawley rat cardiac fibroblasts assessed as reduction in collagen 1 expression at 2 mM measured after 12 hrs by Western blot analysis
[5] = molecular target: T1, TGF-beta receptor type-1 (Rattus norvegicus); test: Inhibition of TGFbeta1 receptor in TGFbeta1-stimulated Sprague-Dawley rat cardiac fibroblasts assessed as reduction in fibronectin expression at 2 mM measured after 12 hrs by Western blot analysis
[6] = molecular target: T1, TGF-beta receptor type-1 (Rattus norvegicus); test: Inhibition of TGFbeta1 receptor in TGFbeta1-stimulated Sprague-Dawley rat cardiac fibroblasts assessed as reduction in collagen 3 expression at 2 mM measured after 12 hrs by Western blot analysis
[7] = molecular target: T1, TGF-beta receptor type-1 (Rattus norvegicus); test: Inhibition of TGFbeta1 receptor in TGFbeta1-stimulated Sprague-Dawley rat cardiac fibroblasts assessed as reduction in alpha-SMA expression at 20 uM measured after 12 hrs by Western blot analysis
In short: (§1)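 Primary adult male SD rat cardiac fibroblasts were used at passages 2–4, seeded at 3×10^5 per well. Cells were co-treated with compound and 10 ng/mL TGFβ1 for 12 h. Lysates (30 µg protein) were run on 10% SDS-PAGE, Western blotted for FN, α-SMA, collagen I and III, normalised to GAPDH and quantified by densitometry; N = 3 independent experiments.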

[8] = molecular target: T1, TGF-beta receptor type-1 (Rattus norvegicus); test: Inhibition of TGFbeta1 receptor in TGFbeta1-stimulated Sprague-Dawley rat cardiac fibroblasts assessed as reduction in collagen 1 expression at 20 uM measured after 12 hrs by Western blot analysis; in short: as §1
Rattus norvegicus [9] = test: Antifibrotic activity in abdominal aortic constriction Sprague-Dawley rat model of cardiac fibrosis assessed as systolic left ventricular posterior wall thickness at 10 mg/kg, ip administered once daily for 4 weeks measured post-last dose by echocardiography (reference value: 3.62 +/- 0.26 mm); type: functional
Rattus norvegicus [10] = test: Antifibrotic activity in abdominal aortic constriction Sprague-Dawley rat model of cardiac fibrosis assessed as decrease in heart alpha-SMA level at 10 mg/kg, ip administered once daily for 4 weeks measured post-last dose by immunohistochemical analysis; type: functional, organism-based
In short: (§2)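 Male SD rats (200–250 g, n = 8/group) had the suprarenal abdominal aorta tied with 4-0 silk around a 21-G probe, which was then removed; sham rats had surgery without constriction. Dosing was ip daily for 4 weeks in saline with 0.5% DMSO and 5% Kolliphor HS 15. Ventricle slices were formalin-fixed, paraffin-embedded and cut into 4 µm sections. FN and α-SMA were read by immunohistochemistry and collagen by Masson's trichrome.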

Rattus norvegicus [11] = test: Antifibrotic activity in abdominal aortic constriction Sprague-Dawley rat model of cardiac fibrosis assessed as fractional shortening at 10 mg/kg, ip administered once daily for 4 weeks measured post-last dose by echocardiography (reference value: 48.17 +/- 4.69%); type: functional
[12] = molecular target: T1, TGF-beta receptor type-1 (Rattus norvegicus); test: Inhibition of TGFbeta1 receptor in TGFbeta1-stimulated Sprague-Dawley rat cardiac fibroblasts assessed as reduction in collagen 3 expression at 20 uM measured after 12 hrs by Western blot analysis; in short: as §1
Rattus norvegicus [13] = test: Antifibrotic activity in abdominal aortic constriction Sprague-Dawley rat model of cardiac fibrosis assessed as systolic left ventricular internal diameter at 10 mg/kg, ip administered once daily for 4 weeks measured post-last dose by echocardiography (reference value: 3.99 +/- 0.41 mm); type: functional
Rattus norvegicus [14] = test: Antifibrotic activity in abdominal aortic constriction Sprague-Dawley rat model of cardiac fibrosis assessed as decrease in heart fibronectin level at 10 mg/kg, ip administered once daily for 4 weeks measured post-last dose by immunohistochemical analysis; type: functional, organism-based; in short: as §2
Rattus norvegicus [15] = test: Antifibrotic activity in abdominal aortic constriction Sprague-Dawley rat model of cardiac fibrosis assessed as systolic left ventricular anterior wall thickness at 10 mg/kg, ip administered once daily for 4 weeks measured post-last dose by echocardiography (reference value: 3.92 +/- 0.42 mm); type: functional
Rattus norvegicus [16] = test: Antifibrotic activity in abdominal aortic constriction Sprague-Dawley rat model of cardiac fibrosis assessed as ejection fraction at 10 mg/kg, ip administered once daily for 4 weeks measured post-last dose by echocardiography (reference value: 79.59 +/- 3.13%); type: functional
Rattus norvegicus [17] = test: Antifibrotic activity in abdominal aortic constriction Sprague-Dawley rat model of cardiac fibrosis assessed as diastolic left ventricular posterior wall thickness at 10 mg/kg, ip administered once daily for 4 weeks measured post-last dose by echocardiography (reference value: 2.33 +/- 0.31 mm); type: functional
[18] = molecular target: T1, TGF-beta receptor type-1 (Rattus norvegicus); test: Inhibition of TGFbeta1 receptor in TGFbeta1-stimulated Sprague-Dawley rat cardiac fibroblasts assessed as reduction in fibronectin expression at 20 uM measured after 12 hrs by Western blot analysis; in short: as §1
Rattus norvegicus [19] = test: Antifibrotic activity in abdominal aortic constriction Sprague-Dawley rat model of cardiac fibrosis assessed as diastolic left ventricular internal diameter at 10 mg/kg, ip administered once daily for 4 weeks measured post-last dose by echocardiography (reference value: 7.60 +/- 0.63 mm); type: functional
Rattus norvegicus [20] = test: Antifibrotic activity in abdominal aortic constriction Sprague-Dawley rat model of cardiac fibrosis assessed as decrease in heart collagen level at 10 mg/kg, ip administered once daily for 4 weeks measured post-last dose by Masson's trichrome staining-based histological analysis; type: functional, organism-based; in short: as §2
Rattus norvegicus [21] = test: Antifibrotic activity in abdominal aortic constriction Sprague-Dawley rat model of cardiac fibrosis assessed as diastolic left ventricular anterior wall thickness at 10 mg/kg, ip administered once daily for 4 weeks measured post-last dose by echocardiography (reference value: 2.48 +/- 0.42 mm); type: functional

| Compound | fibronectin reduction (active/not active) [1] | fibronectin reduction verdict (active/not active) [2] | also measured |
| --- | --- | --- | --- |
| C=C(C)[C@@H]1CC[C@]2(C)O[C@@H]2CCC2=C[C@@H]1OC2=O | Active | – | – |
| C=C(C)[C@@H]1C/C=C(\C)[C@H](Br)CCC2=C[C@@H]1OC2=O | Active | Active | – |
| C=C(C)[C@@H]1C/C=C(\C)[C@H](Cl)CCC2=C[C@@H]1OC2=O | Active | Active | – |
| C=C(C)[C@@H]1C/C=C(\C)[C@H](O[N+](=O)[O-])CCC2=C[C@@H]1OC2=O | Active | – | – |
| C=C(C)[C@@H]1C[C@@H](O)/C(C)=C/CCC2=C[C@@H]1OC2=O | Active | Active | – |
| C=C(C)[C@@H]1C/C=C(\C)[C@H](OC(=O)c2cccnc2Cl)CCC2=C[C@@H]1OC2=O | Active | Active | – |
| C=C(C)[C@@H]1C/C=C(\C)[C@H](O)CCC2=C[C@@H]1OC2=O | Active | – | – |
| C=C(C)[C@@H]1CC/C(C)=C/CC[C@@H](C(=O)OC)CC1=O | inactive | inactive | – |
| C=C(C)[C@@H]1CC/C(C)=C/CCC2=C[C@@H]1OC2=O | Active | – | – |
| O=C1CCC[C@@H]2[C@H]3CCC[N+]4([O-])CCC[C@@H](CN12)[C@@H]34 (stereo partly specified) | – | – | inhibition [3]: Active; inhibition [4]: Active; inhibition [5]: Active; inhibition [6]: Active |
| C=C(C)[C@@H]1C[C@@H](N2CCCC2)/C(C)=C/CCC2=C[C@@H]1OC2=O | inactive | inactive | – |
| C=C(C)[C@@H]1C/C=C(\C)[C@H](OC(=O)c2cc(C(F)(F)F)cc(C(F)(F)F)c2)CCC2=C[C@@H]1OC2=O | Active | Active | – |
| C=C(C)[C@@H]1C/C=C(C)/C(=N\OC(C)=O)CCC2=C[C@@H]1OC2=O | inactive | inactive | – |
| C=C(C)[C@@H]1C[C@@H](OCC)/C(C)=C/CCC2=C[C@@H]1OC2=O | inactive | inactive | – |
| C=C(C)[C@@H]1C[C@@H](OC=O)/C(C)=C/CCC2=C[C@@H]1OC2=O | inactive | inactive | – |
| C=C(C)[C@@H]1CC/C(C)=C/CC[C@@H](C(=O)OCC)CC1=O | inactive | inactive | – |

| Compound | fibronectin reduction (active/not active) [1] | fibronectin reduction verdict (active/not active) [2] | also measured |
| --- | --- | --- | --- |
| C=C(C)[C@@H]1C/C=C(\C)[C@@H](O)CCC2=C[C@@H]1OC2=O | Active | – | – |
| C=C(C)[C@@H]1C/C=C(\C)[C@H](OCC)CCC2=C[C@@H]1OC2=O | Active | – | – |
| C=C(C)[C@@H]1C[C@@H](N2CCCCC2)/C(C)=C/CCC2=C[C@@H]1OC2=O | inactive | inactive | – |
| C=C(C)[C@@H]1C[C@@H](OC)/C(C)=C/CCC2=C[C@@H]1OC2=O | inactive | inactive | – |
| C=C(C)[C@@H]1C/C=C(\C)[C@H](N=[N+]=[N-])CCC2=C[C@@H]1OC2=O | Active | – | – |
| C=C(C)[C@@H]1C/C=C(\C)[C@H](OC)CCC2=C[C@@H]1OC2=O | Active | – | – |
| C=C(C)[C@@H]1C/C=C(\C)[C@H](OC(=O)c2ccc([N+](=O)[O-])cc2)CCC2=C[C@@H]1OC2=O | Active | Active | – |
| COC(=O)C1=C(C)NC(C)=C(C(=O)OC)C1c1ccccc1[N+](=O)[O-] [NIFEDIPINE] | – | – | inhibition [7]: Active; inhibition [8]: Active; Activity (Rattus norvegicus [9]): 3.19 mm; Activity (Rattus norvegicus [10]): Active; Activity (Rattus norvegicus [11]): 42.79%; inhibition [12]: Active; Activity (Rattus norvegicus [13]): 4.69 mm; Activity (Rattus norvegicus [14]): Active; Activity (Rattus norvegicus [15]): 3.23 mm; Activity (Rattus norvegicus [16]): 72.6%; Activity (Rattus norvegicus [17]): 1.97 mm; inhibition [18]: Active; Activity (Rattus norvegicus [19]): 8.32 mm; Activity (Rattus norvegicus [20]): Active; Activity (Rattus norvegicus [21]): 2.02 mm |
| C=C(C)[C@@H]1C[C@@H](N2CCOCC2)/C(C)=C/CCC2=C[C@@H]1OC2=O | inactive | inactive | – |
| C=C(C)[C@@H]1C/C=C(\C)[C@H](OC(C)=O)CCC2=C[C@@H]1OC2=O | Active | – | – |
| C=C(C)[C@@H]1C/C=C(C)/C(=N\OC(=O)c2ccco2)CCC2=C[C@@H]1OC2=O | inactive | inactive | – |
| C=C(C)[C@@H]1C/C=C(\C)[C@H](OC(=O)c2ccc(C(F)(F)F)cc2)CCC2=C[C@@H]1OC2=O | Active | – | – |
| C=C1CC[C@@H](C(=C)C)[C@@H]2C=C(CC[C@H]1F)C(=O)O2 | Active | – | – |
| C=C(C)[C@@H]1C[C@@H](OC(C)C)/C(C)=C/CCC2=C[C@@H]1OC2=O | inactive | inactive | – |
| C=C(C)[C@@H]1C/C=C(\C)[C@H](F)CCC2=C[C@@H]1OC2=O | Active | – | – |
| C=C(C)[C@@H]1C/C=C(\C)[C@H](OC(=O)c2cccs2)CCC2=C[C@@H]1OC2=O | Active | – | – |
